Drawing on ChEMBL document CHEMBL1147539, “Synthesis and biological evaluation of novel, selective, nonsteroidal glucocorticoid receptor antagonists” (Bioorg Med Chem Lett, 2004), this text covers IC50 for eleven compounds.

Assay [1] deals with T1, Glucocorticoid receptor (Homo sapiens, UniProt P04150).
T1 sequence (P04150 whole entry): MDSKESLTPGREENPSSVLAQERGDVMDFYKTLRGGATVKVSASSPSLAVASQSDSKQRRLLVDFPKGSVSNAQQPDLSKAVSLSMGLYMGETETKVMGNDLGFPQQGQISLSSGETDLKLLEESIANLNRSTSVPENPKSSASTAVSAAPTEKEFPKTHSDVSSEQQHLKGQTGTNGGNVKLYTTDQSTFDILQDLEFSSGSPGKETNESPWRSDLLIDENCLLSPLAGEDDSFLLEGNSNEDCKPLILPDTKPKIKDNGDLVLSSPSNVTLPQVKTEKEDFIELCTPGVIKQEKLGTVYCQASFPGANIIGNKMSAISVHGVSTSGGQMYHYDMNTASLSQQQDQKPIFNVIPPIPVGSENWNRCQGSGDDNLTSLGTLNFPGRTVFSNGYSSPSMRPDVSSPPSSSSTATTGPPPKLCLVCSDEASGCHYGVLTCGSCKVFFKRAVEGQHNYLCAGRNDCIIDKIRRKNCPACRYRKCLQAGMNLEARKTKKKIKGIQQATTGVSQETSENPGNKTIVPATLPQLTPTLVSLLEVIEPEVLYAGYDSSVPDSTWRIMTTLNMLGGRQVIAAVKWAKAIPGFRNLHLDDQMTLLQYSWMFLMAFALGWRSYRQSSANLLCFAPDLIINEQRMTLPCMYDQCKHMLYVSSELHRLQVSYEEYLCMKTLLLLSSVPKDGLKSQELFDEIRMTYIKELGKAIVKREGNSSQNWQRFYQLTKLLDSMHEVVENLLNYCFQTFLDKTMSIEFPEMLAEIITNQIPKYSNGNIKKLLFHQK
The experiment in a line: Effect on human Glucocorticoid receptor (GR) in a whole cell assay to measure functional cellular GR-antagonism (GRAF).

In assay [2] the target is T1, Glucocorticoid receptor. The assay is described as follows: Displacement of [3H]dexamethasone from human Glucocorticoid receptor (GR); Value ranges from 26-67 nM. A digest of the protocol: (§1)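 Binding to human GR; IC50 reported as the geometric mean of two experiments (three for some values), each run in duplicate, with the range of the experiments given.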
(In general: Displacement assays read how much labelled ligand stays bound in the presence of the test substance.)

The target in assay [3] is T1, Glucocorticoid receptor. The assay is described as follows: Displacement of [3H]dexamethasone from human Glucocorticoid receptor (GR); Value ranges from 150-220 nM. Put shortly: as §1
For assay [4], the target named is T1, Glucocorticoid receptor. The assay is described as follows: Displacement of [3H]dexamethasone from human Glucocorticoid receptor (GR); Value ranges from 681-974 nM. A digest of the protocol:
as §1

The target in assay [5] is T1, Glucocorticoid receptor. The assay is described as follows: Displacement of [3H]dexamethasone from human Glucocorticoid receptor (GR); Value ranges from 39-94 nM.
Assay [6] addresses T1, Glucocorticoid receptor. The experiment in a line: Displacement of [3H]dexamethasone from human Glucocorticoid receptor (GR); Value ranges from 949-1169 nM. Put shortly: as §1
For the next assay, the target named is T2, Androgen receptor (Homo sapiens, UniProt P10275).
T2 sequence (P10275 whole entry): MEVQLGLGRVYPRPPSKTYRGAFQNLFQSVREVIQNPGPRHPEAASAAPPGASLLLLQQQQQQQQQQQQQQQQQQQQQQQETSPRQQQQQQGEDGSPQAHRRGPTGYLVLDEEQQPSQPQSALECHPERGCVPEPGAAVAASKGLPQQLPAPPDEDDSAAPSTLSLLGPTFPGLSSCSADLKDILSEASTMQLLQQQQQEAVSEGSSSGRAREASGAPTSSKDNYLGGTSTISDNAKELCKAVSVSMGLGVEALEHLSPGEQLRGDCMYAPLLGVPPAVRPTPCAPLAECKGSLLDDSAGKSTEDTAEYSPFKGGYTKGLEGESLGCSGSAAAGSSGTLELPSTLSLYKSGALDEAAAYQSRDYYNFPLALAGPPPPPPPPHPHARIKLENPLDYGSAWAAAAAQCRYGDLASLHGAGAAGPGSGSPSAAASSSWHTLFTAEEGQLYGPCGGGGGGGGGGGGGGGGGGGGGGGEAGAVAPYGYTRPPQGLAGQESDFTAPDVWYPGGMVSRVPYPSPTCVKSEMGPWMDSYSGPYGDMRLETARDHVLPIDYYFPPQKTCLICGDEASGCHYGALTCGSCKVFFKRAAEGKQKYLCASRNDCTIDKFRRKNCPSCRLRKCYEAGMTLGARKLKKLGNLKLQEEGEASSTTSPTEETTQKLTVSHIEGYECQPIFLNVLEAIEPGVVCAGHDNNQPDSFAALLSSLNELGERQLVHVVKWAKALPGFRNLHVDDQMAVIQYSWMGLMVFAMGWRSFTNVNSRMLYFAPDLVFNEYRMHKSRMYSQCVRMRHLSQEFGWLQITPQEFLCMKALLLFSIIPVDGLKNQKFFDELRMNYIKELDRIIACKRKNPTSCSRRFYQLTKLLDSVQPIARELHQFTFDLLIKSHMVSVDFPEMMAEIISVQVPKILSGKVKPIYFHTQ
The experiment in a line: Displacement of [3H]mibolerone from human Androgen receptor.

The next assay concerns the target T3, Estrogen receptor (Homo sapiens, UniProt P03372).
T3 sequence (P03372 whole entry): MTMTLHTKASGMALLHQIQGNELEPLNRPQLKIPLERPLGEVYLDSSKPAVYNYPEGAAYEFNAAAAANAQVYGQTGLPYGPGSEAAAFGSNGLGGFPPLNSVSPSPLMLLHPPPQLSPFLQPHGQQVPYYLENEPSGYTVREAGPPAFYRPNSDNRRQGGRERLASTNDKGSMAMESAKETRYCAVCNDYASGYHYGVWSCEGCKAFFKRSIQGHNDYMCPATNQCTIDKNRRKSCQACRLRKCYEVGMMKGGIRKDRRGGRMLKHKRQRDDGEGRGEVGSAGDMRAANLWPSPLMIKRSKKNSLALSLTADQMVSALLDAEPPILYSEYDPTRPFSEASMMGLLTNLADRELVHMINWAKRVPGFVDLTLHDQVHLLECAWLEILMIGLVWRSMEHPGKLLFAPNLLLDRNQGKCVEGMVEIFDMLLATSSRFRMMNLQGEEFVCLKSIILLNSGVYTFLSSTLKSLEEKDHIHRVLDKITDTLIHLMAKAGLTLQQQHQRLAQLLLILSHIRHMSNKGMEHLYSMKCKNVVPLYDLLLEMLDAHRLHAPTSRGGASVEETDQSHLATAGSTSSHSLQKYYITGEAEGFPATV
The assay is described as follows: Displacement of [3H]estradiol from human estrogen receptor alpha. A digest of the protocol:
(§2)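 Human steroid receptor (PR, MR, AR, ERα) binding measured by radioligand displacement, with IC50s determined in duplicate. Values without a range come from a single experiment, and values with a range are geometric means of repeat experiments.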

For assay [7], the target named is T1, Glucocorticoid receptor. The assay is described as follows: Displacement of [3H]dexamethasone from human Glucocorticoid receptor (GR); Value ranges from 2-2 nM.
Assay [8] has as its target T4, Mineralocorticoid receptor (Homo sapiens, UniProt P08235).
T4 sequence (P08235 whole entry): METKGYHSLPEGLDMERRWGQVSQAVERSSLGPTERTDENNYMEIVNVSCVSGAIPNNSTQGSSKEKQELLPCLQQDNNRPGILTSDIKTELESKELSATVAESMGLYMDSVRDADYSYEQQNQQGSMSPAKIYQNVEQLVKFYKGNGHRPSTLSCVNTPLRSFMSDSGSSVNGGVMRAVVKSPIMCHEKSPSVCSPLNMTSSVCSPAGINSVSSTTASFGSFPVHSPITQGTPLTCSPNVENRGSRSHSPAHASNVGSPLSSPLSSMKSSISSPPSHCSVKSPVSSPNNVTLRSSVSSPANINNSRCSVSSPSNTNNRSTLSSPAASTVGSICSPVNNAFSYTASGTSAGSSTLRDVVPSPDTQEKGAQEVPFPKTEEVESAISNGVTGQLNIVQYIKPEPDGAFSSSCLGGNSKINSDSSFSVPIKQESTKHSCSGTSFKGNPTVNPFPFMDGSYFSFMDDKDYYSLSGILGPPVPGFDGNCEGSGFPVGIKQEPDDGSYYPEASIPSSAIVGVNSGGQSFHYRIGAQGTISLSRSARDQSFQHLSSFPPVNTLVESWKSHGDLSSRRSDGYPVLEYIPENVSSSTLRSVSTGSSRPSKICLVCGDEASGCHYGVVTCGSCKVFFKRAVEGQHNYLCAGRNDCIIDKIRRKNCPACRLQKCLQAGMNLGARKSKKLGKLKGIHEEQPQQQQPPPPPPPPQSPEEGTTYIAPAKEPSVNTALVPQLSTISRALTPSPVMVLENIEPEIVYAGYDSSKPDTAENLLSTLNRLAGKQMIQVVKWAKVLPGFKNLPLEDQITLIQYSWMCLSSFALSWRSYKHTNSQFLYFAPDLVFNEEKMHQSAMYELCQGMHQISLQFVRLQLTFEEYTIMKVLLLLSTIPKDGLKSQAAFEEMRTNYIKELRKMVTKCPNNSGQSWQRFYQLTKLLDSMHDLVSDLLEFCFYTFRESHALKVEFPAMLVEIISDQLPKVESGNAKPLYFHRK
The experiment in a line: Displacement of [3H]aldosterone from human Mineralocorticoid receptor. Put shortly:
as §2

For assay [9], the target named is T1, Glucocorticoid receptor. The assay is described as follows: Displacement of [3H]dexamethasone from human Glucocorticoid receptor (GR); Value ranges from 379-840 nM. A digest of the protocol:
as §1

The target of assay [10] is T1, Glucocorticoid receptor. The experiment in a line: Displacement of [3H]dexamethasone from human Glucocorticoid receptor (GR); Value ranges from 215-217 nM. Put shortly:
as §1

The target in assay [11] is T1, Glucocorticoid receptor.
Assay [12] addresses T1, Glucocorticoid receptor. The experiment in a line: Displacement of [3H]dexamethasone from human Glucocorticoid receptor (GR); Value ranges from 3-3 nM.
The target of assay [13] is T1, Glucocorticoid receptor. The experiment in a line: Displacement of [3H]dexamethasone from human Glucocorticoid receptor (GR); Value ranges from 44-53 nM.

Bounds are passed on as bounds.

For the compound `COc1cccc2c1-c1ccc(NS(=O)(=O)N(C)C)cc1C(c1ccccc1)O2` (stereo unspecified), the 50% inhibitory concentration (IC50) at Glucocorticoid receptor [1] came to 121 nM; on Glucocorticoid receptor [2], 41 nM.
At Glucocorticoid receptor [3], `CS(=O)(=O)Nc1ccc2c(c1)C(c1ccccc1)Oc1cccc(CO)c1-2` (stereo unspecified) had an IC50 of 180 nM.
Consider `COc1ccccc1C1Oc2cccc(OC)c2-c2ccc(NS(C)(=O)=O)cc21` (stereo unspecified), for which the figures for the half-inhibitory concentration (IC50) at Glucocorticoid receptor [1] and at Glucocorticoid receptor [4] were 665 nM and 812 nM, respectively.
As for `CCOC(=O)c1ccc(C2Oc3cccc(OC)c3-c3ccc(NS(C)(=O)=O)cc32)cc1` (stereo unspecified), the 50% inhibitory concentration (IC50) at Glucocorticoid receptor [1] came out at 388 nM; on Glucocorticoid receptor [5], 61 nM.
`COc1cccc2c1-c1ccc(N(C)S(C)(=O)=O)cc1C(c1ccccc1)O2` (stereo unspecified): the figures for the 50% inhibitory concentration (IC50) against Glucocorticoid receptor [1] and on Glucocorticoid receptor [6] were 210 nM and 1050 nM, respectively.
Turning to `CS(=O)(=O)Nc1ccc2c(c1)C(c1ccccc1)Oc1cccc(OC(F)F)c1-2` (stereo unspecified), the IC50 on Glucocorticoid receptor [1] is 57 nM; on Androgen receptor, 8730 nM; on Estrogen receptor it was > 10000 nM; on Glucocorticoid receptor [7], 2 nM; in [8], 162 nM.
With `CCNc1ccc2c(c1)C(c1ccccc1)Oc1cccc(OC)c1-2` (stereo unspecified), the concentration for half-maximal inhibition (IC50) on Glucocorticoid receptor [1] came to 382 nM; on Glucocorticoid receptor [9] it was 564 nM.
`COc1cccc2c1-c1ccc(NS(C)(=O)=O)cc1C(c1cccc(O)c1)O2` (stereo unspecified) registered an IC50 at Glucocorticoid receptor [10] of 216 nM.
As to `COc1cccc2c1-c1ccc(NS(=O)(=O)c3cccs3)cc1C(c1ccccc1)O2` (stereo unspecified), the IC50 against Glucocorticoid receptor [1] worked out at 93 nM; on Glucocorticoid receptor [11], 18 nM.
Turning to `COc1cccc2c1-c1ccc(NS(C)(=O)=O)cc1C(c1cccc(Cl)c1)O2` (stereo unspecified), the IC50 against Glucocorticoid receptor [1] was 147 nM; at Glucocorticoid receptor [12] it was 3 nM; on Androgen receptor it was > 10000 nM; on Estrogen receptor, > 10000 nM; in assay [8] it was 2150 nM.
Take `COc1cccc2c1-c1ccc(NS(C)(=O)=O)cc1C(c1cccc(Oc3ccccc3)c1)O2` (stereo unspecified): the 50% inhibitory concentration (IC50) on Glucocorticoid receptor [1] stood at 434 nM; on Glucocorticoid receptor [13] it was 48 nM.

As a reminder, the IC50 is the concentration that gives 50% inhibition. Higher therefore signals weaker potency.
